Legend:
[1] = target: Somatostatin receptor type 2 (Homo sapiens, UniProt P30874); assay: Inhibition of 125I-[Leu8,D-Trp22,Tyr25]SRIF-28 binding to human somatostatin receptor type 2
How it was run: (§1)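 Human sst2 or sst3 receptor stably expressed in CCL39 cells. 20 µm cryostat sections of cell membrane pellets were used for autoradiographic binding. IC50 (nM) came from competitive displacement. Values are mean ± SEM when N ≥ 3; otherwise mean with single values.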

[2] = target: Somatostatin receptor type 3 (Homo sapiens, UniProt P32745); assay: Inhibition of 125I-[Leu8,D-Trp22,Tyr25]SRIF-28 binding to human somatostatin receptor type 3; how it was run: as §1
Sequence of Somatostatin receptor type 3 (P32745 whole entry): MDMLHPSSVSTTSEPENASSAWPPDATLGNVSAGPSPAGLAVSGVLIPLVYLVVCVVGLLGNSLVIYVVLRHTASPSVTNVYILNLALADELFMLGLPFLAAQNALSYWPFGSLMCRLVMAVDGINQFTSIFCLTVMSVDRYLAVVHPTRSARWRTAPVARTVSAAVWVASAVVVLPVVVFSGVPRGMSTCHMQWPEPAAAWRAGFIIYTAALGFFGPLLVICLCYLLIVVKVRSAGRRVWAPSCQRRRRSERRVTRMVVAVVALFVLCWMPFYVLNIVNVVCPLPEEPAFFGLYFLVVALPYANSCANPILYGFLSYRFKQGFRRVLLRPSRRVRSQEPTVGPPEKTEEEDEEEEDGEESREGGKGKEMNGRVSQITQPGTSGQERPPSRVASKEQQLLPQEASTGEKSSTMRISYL

[3] = target: Somatostatin receptor type 4 (Homo sapiens, UniProt P31391); assay: Inhibition of 125I-[Leu8,D-Trp22,Tyr25]SRIF-28 binding to human somatostatin receptor type 4
Sequence of Somatostatin receptor type 4 (P31391 whole entry): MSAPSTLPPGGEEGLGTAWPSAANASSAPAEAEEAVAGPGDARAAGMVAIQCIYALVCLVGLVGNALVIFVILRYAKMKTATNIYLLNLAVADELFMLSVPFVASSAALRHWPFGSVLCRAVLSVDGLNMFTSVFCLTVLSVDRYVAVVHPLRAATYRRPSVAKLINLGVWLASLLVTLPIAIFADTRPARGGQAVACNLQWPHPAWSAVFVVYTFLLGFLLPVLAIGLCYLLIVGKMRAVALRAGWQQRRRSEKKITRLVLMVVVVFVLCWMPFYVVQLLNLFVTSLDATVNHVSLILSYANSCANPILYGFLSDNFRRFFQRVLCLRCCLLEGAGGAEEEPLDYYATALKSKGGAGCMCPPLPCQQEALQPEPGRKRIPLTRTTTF

[4] = target: Somatostatin receptor type 5 (Homo sapiens, UniProt P35346); assay: Inhibition of 125I-[Leu8,D-Trp22,Tyr25]SRIF-28 binding to human somatostatin receptor type 5
Sequence of Somatostatin receptor type 5 (P35346 whole entry): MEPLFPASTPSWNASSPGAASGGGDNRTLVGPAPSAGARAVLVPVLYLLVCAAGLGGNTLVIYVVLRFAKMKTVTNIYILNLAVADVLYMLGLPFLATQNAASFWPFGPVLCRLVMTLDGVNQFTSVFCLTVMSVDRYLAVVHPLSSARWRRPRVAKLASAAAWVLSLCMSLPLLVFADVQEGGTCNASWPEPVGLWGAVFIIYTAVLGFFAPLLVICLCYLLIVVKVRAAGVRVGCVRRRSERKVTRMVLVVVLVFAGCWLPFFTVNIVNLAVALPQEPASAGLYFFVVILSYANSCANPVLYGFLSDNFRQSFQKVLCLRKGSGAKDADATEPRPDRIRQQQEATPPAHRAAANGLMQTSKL
How it was run: (§2)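 Human sst1 or sst5 receptor stably expressed in CHO-K1 cells. 20 µm cryostat sections of cell membrane pellets were used for receptor autoradiography. IC50 (nM) came from competitive radioligand displacement. Values are mean ± SEM when N ≥ 3; otherwise mean with single values.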

[5] = target: Somatostatin receptor type 1 (Homo sapiens, UniProt P30872); assay: Inhibition of 125I-[Leu8,D-Trp22,Tyr25]SRIF-28 binding to human somatostatin receptor type 1; how it was run: as §2
Sequence of Somatostatin receptor type 1 (P30872 whole entry): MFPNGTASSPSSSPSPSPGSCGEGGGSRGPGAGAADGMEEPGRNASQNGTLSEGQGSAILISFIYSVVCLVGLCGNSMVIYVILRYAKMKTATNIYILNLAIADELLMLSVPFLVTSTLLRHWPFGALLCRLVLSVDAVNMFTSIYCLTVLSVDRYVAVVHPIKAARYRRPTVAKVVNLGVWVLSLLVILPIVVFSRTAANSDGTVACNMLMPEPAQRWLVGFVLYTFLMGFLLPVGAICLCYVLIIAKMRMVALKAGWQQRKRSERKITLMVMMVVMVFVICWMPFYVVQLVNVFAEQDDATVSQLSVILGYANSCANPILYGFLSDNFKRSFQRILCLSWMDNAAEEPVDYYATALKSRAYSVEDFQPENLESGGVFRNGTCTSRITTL

Sequence of Somatostatin receptor type 2 (P30874 whole entry): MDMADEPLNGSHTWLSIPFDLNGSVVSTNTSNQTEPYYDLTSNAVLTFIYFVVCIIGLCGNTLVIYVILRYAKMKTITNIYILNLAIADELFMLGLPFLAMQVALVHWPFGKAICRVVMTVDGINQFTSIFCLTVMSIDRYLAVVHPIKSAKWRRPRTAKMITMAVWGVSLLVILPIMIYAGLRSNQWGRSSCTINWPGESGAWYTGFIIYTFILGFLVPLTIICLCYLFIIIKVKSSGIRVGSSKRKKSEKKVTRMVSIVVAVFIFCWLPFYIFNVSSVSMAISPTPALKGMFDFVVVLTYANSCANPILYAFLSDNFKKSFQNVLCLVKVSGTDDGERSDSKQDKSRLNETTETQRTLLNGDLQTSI

IC50 [1] [nM] | IC50 [2] [nM] | IC50 [3] [nM] | IC50 [4] [nM] | IC50 [5] [nM] | SMILES
> 1000 | > 1000 | 215 | > 1000 | 620 | CC(C)NCc1ccc(C[C@H]2C(=O)N[C@@H]([C@@H](C)O)C(=O)N[C@@H](Cc3ccc(O)c(I)c3)C(=O)N[C@@H]3CCCCCCNC(=O)CC[C@H](NC(=O)[C@H](Cc4ccccc4)NC(=O)[C@H](CCCCN)NC(=O)[C@@H](N)CSSC[C@@H](C(=O)O)NC(=O)[C@H](CO)NC3=O)C(=O)N[C@H](Cc3c[nH]c4ccccc34)C(=O)N2C)cc1
> 1000 | > 1000 | 99 | > 1000 | 782 | CC(C)NCc1ccc(C[C@@H]2NC(=O)[C@@H](Cc3c[nH]c4ccccc34)NC(=O)[C@@H]3CCC(=O)NCCCCC[C@@H](NC(=O)[C@H](Cc4ccccc4)NC(=O)[C@H]([C@@H](C)O)NC2=O)C(=O)N[C@@H](CO)C(=O)N[C@H](C(=O)O)CSSC[C@H](NC(=O)[C@@H](N)Cc2ccc(O)cc2)C(=O)N[C@@H](CCCCN)C(=O)N[C@@H](Cc2ccccc2)C(=O)N3)cc1
> 1000 | > 1000 | > 1000 | > 1000 | 597 | CC(C)NCc1ccc(C[C@@H]2NC(=O)[C@@H](Cc3c[nH]c4ccccc34)NC(=O)[C@H](Cc3ccccc3)NC(=O)[C@@H]3CCC(=O)NCC[C@H](NC(=O)[C@H]([C@@H](C)O)NC2=O)C(=O)N[C@@H]([C@@H](C)O)C(=O)N[C@@H](CO)C(=O)N[C@H](C(=O)O)CSSC[C@H](NC(=O)[C@@H](N)Cc2ccc(O)cc2)C(=O)N[C@@H](CCCCN)C(=O)N3)cc1
5 | 11 | 1.4 | 9.5 | 112 | C[C@@H](O)[C@@H]1NC(=O)[C@H](Cc2ccccc2)NC(=O)[C@H]([C@@H](C)O)NC(=O)[C@H](CCCCN)NC(=O)[C@@H](Cc2c[nH]c3ccccc23)NC(=O)[C@H](Cc2ccccc2)NC(=O)[C@H](Cc2ccccc2)NC(=O)[C@H](CC(N)=O)NC(=O)[C@@H](N)CSSC[C@@H](C(=O)O)NC1=O
> 1000 | 905 | 786 | > 1000 | > 1000 | NCCCC[C@@H]1NC(=O)[C@@H](Cc2c[nH]c3ccccc23)NC(=O)[C@H](Cc2ccccc2)NC(=O)[C@H](Cc2ccccc2)NC(=O)[C@@H](N)CSSC[C@@H](C(=O)O)NC(=O)[C@H](Cc2ccccc2)NC1=O
> 1000 | > 1000 | > 1000 | > 1000 | > 1000 | CC(C)NCc1ccc(C[C@@H]2NC(=O)[C@@H](Cc3c[nH]c4ccccc34)NC(=O)[C@H]3CCC(=O)NCC[C@H](NC(=O)[C@H]([C@@H](C)O)NC2=O)C(=O)N[C@@H]([C@@H](C)O)C(=O)N[C@@H](CO)C(=O)N[C@H](C(=O)O)CSSC[C@H](NC(=O)[C@@H](N)Cc2ccc(O)cc2)C(=O)N[C@@H](CCCCN)C(=O)N[C@@H](Cc2ccccc2)C(=O)N3)cc1
> 1000 | > 1000 | > 1000 | > 1000 | > 1000 | CC(C)NCc1ccc(C[C@@H]2NC(=O)[C@@H](Cc3c[nH]c4ccccc34)NC(=O)[C@@H]3CC(=O)NC[C@H](NC(=O)[C@H](Cc4ccccc4)NC(=O)[C@H]([C@@H](C)O)NC2=O)C(=O)N[C@@H](CO)C(=O)N[C@H](C(=O)O)CSSC[C@H](NC(=O)[C@@H](N)Cc2ccc(O)cc2)C(=O)N[C@@H](CCCCN)C(=O)N[C@@H](Cc2ccccc2)C(=O)N3)cc1
> 1000 | > 1000 | > 1000 | > 1000 | 181 | CC(C)NCc1ccc(C[C@@H]2NC(=O)[C@@H](Cc3c[nH]c4ccccc34)NC(=O)[C@@H]3CCC(=O)NCCCC[C@H](NC(=O)[C@H](Cc4ccccc4)NC(=O)[C@H]([C@@H](C)O)NC2=O)C(=O)N[C@@H](CO)C(=O)N[C@H](C(N)=O)CSSC[C@H](NC(=O)[C@@H](N)Cc2ccc(O)cc2)C(=O)N[C@@H](CCCCN)C(=O)N[C@@H](Cc2ccccc2)C(=O)N3)cc1
> 1000 | > 1000 | > 1000 | > 1000 | > 1000 | CC(C)NCc1ccc(C[C@@H]2NC(=O)[C@@H](Cc3c[nH]c4ccccc34)NC(=O)[C@@H](NC(=O)[C@@H](N)Cc3ccccc3)CCC(=O)NCCCC[C@@H](C(=O)N[C@@H](CO)C(=O)O)NC(=O)[C@H](Cc3ccccc3)NC(=O)[C@H]([C@@H](C)O)NC2=O)cc1
> 1000 | > 1000 | > 1000 | > 1000 | 167 | CC(C)NCc1ccc(C[C@@H]2NC(=O)[C@@H](Cc3c[nH]c4ccccc34)NC(=O)[C@@H]3CCC(=O)NCCCC(=O)NCCC[C@H](NC(=O)[C@H](Cc4ccccc4)NC(=O)[C@H]([C@@H](C)O)NC2=O)C(=O)N[C@@H](CO)C(=O)N[C@H](C(=O)O)CSSC[C@H](NC(=O)[C@@H](N)Cc2ccc(O)cc2)C(=O)N[C@@H](CCCCN)C(=O)N[C@@H](Cc2ccccc2)C(=O)N3)cc1
> 1000 | > 1000 | > 1000 | > 1000 | 53 | CC(C)NCc1ccc(C[C@@H]2NC(=O)[C@@H](Cc3c[nH]c4ccccc34)NC(=O)[C@@H]3CCC(=O)NCCCC[C@H](NC(=O)[C@H](Cc4ccccc4)NC(=O)[C@H]([C@@H](C)O)NC2=O)C(=O)N[C@@H](CO)C(=O)N[C@H](C(=O)O)CSSC[C@H](NC(=O)[C@@H](N)Cc2ccc(O)cc2)C(=O)N[C@@H](CCCCN)C(=O)N[C@@H](Cc2ccccc2)C(=O)N3)cc1
> 1000 | > 1000 | > 1000 | > 1000 | > 1000 | CC(C)NCc1ccc(C[C@@H]2NC(=O)[C@@H](Cc3c[nH]c4ccccc34)NC(=O)[C@@H]3CCC(=O)NCC(=O)NCC[C@H](NC(=O)[C@H](Cc4ccccc4)NC(=O)[C@H]([C@@H](C)O)NC2=O)C(=O)N[C@@H](CO)C(=O)N[C@H](C(=O)O)CSSC[C@H](NC(=O)[C@@H](N)Cc2ccc(O)cc2)C(=O)N[C@@H](CCCCN)C(=O)N[C@@H](Cc2ccccc2)C(=O)N3)cc1
> 1000 | > 1000 | > 1000 | > 1000 | 94 | CC(C)NCc1ccc(C[C@@H]2NC(=O)[C@@H](Cc3c[nH]c4ccccc34)NC(=O)[C@@H]3CCC(=O)NCCCCC[C@H](NC(=O)[C@H](Cc4ccccc4)NC(=O)[C@H]([C@@H](C)O)NC2=O)C(=O)N[C@@H](CO)C(=O)N[C@H](C(=O)O)CSSC[C@H](NC(=O)[C@@H](N)Cc2ccc(O)cc2)C(=O)N[C@@H](CCCCN)C(=O)N[C@@H](Cc2ccccc2)C(=O)N3)cc1
598 | > 1000 | > 1000 | > 1000 | > 1000 | C[C@@H](O)[C@@H]1NC(=O)[C@H](CCCCN)NC(=O)[C@@H](Cc2c[nH]c3ccccc23)NC(=O)[C@H](Cc2ccccc2)NC(=O)[C@H](Cc2ccccc2)NC(=O)[C@@H](N)CSSC[C@@H](C(=O)O)NC1=O
> 1000 | > 1000 | > 1000 | > 1000 | 64 | CC(C)NCc1ccc(C[C@@H]2NC(=O)[C@@H](Cc3c[nH]c4ccccc34)NC(=O)[C@@H]3CCC(=O)NCCC(=O)NCCC[C@H](NC(=O)[C@H](Cc4ccccc4)NC(=O)[C@H]([C@@H](C)O)NC2=O)C(=O)N[C@@H](CO)C(=O)N[C@H](C(=O)O)CSSC[C@H](NC(=O)[C@@H](N)Cc2ccc(O)cc2)C(=O)N[C@@H](CCCCN)C(=O)N[C@@H](Cc2ccccc2)C(=O)N3)cc1
> 1000 | 445 | > 1000 | – | 720 | CC(C)NCc1ccc(C[C@@H]2NC(=O)C(Cc3c[nH]c4ccccc34)NC(=O)[C@H](Cc3ccccc3)NC(=O)[C@@H](Cc3ccccc3)NC(=O)[C@H](NC(=O)[C@@H](N)Cc3ccc(O)cc3)CSSC[C@@H](C(=O)O)NC(=O)[C@@H]([C@@H](C)O)NC(=O)[C@H](Cc3ccccc3)NC(=O)[C@@H]([C@@H](C)O)NC2=O)cc1 (stereo in doubt)
> 1000 | > 1000 | > 1000 | > 1000 | 61 | CC(C)NCc1ccc(C[C@@H]2NC(=O)[C@@H](Cc3c[nH]c4ccccc34)NC(=O)[C@@H]3CCC(=O)NCCCC(=O)NCC[C@H](NC(=O)[C@H](Cc4ccccc4)NC(=O)[C@H]([C@@H](C)O)NC2=O)C(=O)N[C@@H](CO)C(=O)N[C@H](C(=O)O)CSSC[C@H](NC(=O)[C@@H](N)Cc2ccc(O)cc2)C(=O)N[C@@H](CCCCN)C(=O)N[C@@H](Cc2ccccc2)C(=O)N3)cc1
> 1000 | > 1000 | > 1000 | > 1000 | 241 | CC(C)NCc1ccc(C[C@@H]2NC(=O)[C@@H](Cc3c[nH]c4ccccc34)NC(=O)[C@@H]3CCC(=O)NCC[C@H](NC(=O)[C@H](Cc4ccccc4)NC(=O)[C@H]([C@@H](C)O)NC2=O)C(=O)N[C@@H](CO)C(=O)N[C@H](C(=O)O)CSSC[C@H](NC(=O)[C@@H](N)Cc2ccc(O)cc2)C(=O)N[C@@H](CCCCN)C(=O)N[C@@H](Cc2ccccc2)C(=O)N3)cc1
> 1000 | > 1000 | 611 | > 1000 | 46 | CC(C)NCc1ccc(C[C@H]2C(=O)N[C@@H]([C@@H](C)O)C(=O)N[C@@H](Cc3ccc(O)c(I)c3)C(=O)N[C@H]3CCCCCCNC(=O)CC[C@H](NC(=O)[C@H](Cc4ccccc4)NC(=O)[C@H](CCCCN)NC(=O)[C@@H](N)CSSC[C@@H](C(=O)O)NC(=O)[C@H](CO)NC3=O)C(=O)N[C@H](Cc3c[nH]c4ccccc34)C(=O)N2C)cc1
